Measured values reported in ChEMBL document CHEMBL1157270, “Physalins from Witheringia solanacea as modulators of the NF-kappaB cascade” (J Nat Prod, 2006).
Calls of active or inactive are those of the source.

What was measured:
HeLa [1] = experiment: Cytotoxicity against human HeLa cells at 100 uM; format: functional, cell-based
HeLa [2] = experiment: Cytotoxicity against human HeLa cells after 72 hrs by MTT assay; format: functional, cell-based
Outline: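 HeLa cells exposed to compound for 72 h, then incubated 2 h at 37 °C with 0.5 mg/mL MTT. Formazan dissolved in 90% 2-propanol with DMSO. IC50 read from the concentration–response.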

HeLa [3] = experiment: Inhibition of PMA-induced NF-kappaB activation in human HeLa cells at 16 uM after 7 hrs by IL6/luciferase reporter gene assay; format: cell-based
Outline: (§1)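 HeLa cells stably transfected with an IL-6 promoter–luciferase reporter, stimulated with PMA (50 ng/mL final) for 7 h in the presence of compound. Luminescence given as % of RLU of the PMA-stimulated control, mean of three experiments. Active if ≥30% of positive control. Unstimulated cells served as negative control.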

HeLa [4] = experiment: Inhibition of PMA-induced NF-kappaB activation in human HeLa cells at 8 uM after 7 hrs by IL6/luciferase reporter gene assay; format: cell-based; outline: as §1
Jurkat [5] = experiment: Induction of apoptosis in human Jurkat T cells assessed as sub-G0/G1 fraction at 1 uM after 6 hrs by flow cytometry; format: functional
Outline: (§2)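 Jurkat cells (10^6) grown in RPMI 1640 with 10% heat-inactivated FBS, 2 mM glutamine, penicillin and streptomycin, then treated 6 or 24 h. Cells fixed in 70% ethanol for 24 h at 4 °C, washed in PBS with 4% glucose, treated with RNase A (50 U/mL) and stained with PI (20 µg/mL) for 1 h at room temperature. Subdiploid (sub-G0/G1) percentage measured by flow cytometry.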

Jurkat [6] = experiment: Induction of apoptosis in human Jurkat T cells assessed as sub-G0/G1 fraction at 10 uM after 6 hrs by flow cytometry; format: functional; outline: as §2
Jurkat [7] = experiment: Induction of apoptosis in human Jurkat T cells assessed as sub-G0/G1 fraction at 20 uM after 6 hrs by flow cytometry; format: functional; outline: as §2
Jurkat [8] = experiment: Induction of apoptosis in human Jurkat T cells assessed as sub-G0/G1 fraction at 1 uM after 24 hrs by flow cytometry; format: functional; outline: as §2
Jurkat [9] = experiment: Induction of apoptosis in human Jurkat T cells assessed as sub-G0/G1 fraction at 10 uM after 24 hrs by flow cytometry; format: functional; outline: as §2
Jurkat [10] = experiment: Induction of apoptosis in human Jurkat T cells assessed as sub-G0/G1 fraction at 20 uM after 24 hrs by flow cytometry; format: functional; outline: as §2
HeLa [11] = experiment: Cytotoxicity against human HeLa cells after 7 hrs; format: functional, cell-based
Outline: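 HeLa cells stably carrying an IL-6 promoter–luciferase reporter, exposed to compound with PMA (50 ng/mL final) for 7 h. Toxicity judged visually at 40× magnification from changes in cell morphology.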

HeLa [12] = experiment: Cytotoxicity against human HeLa cells at 100 ug/mL
HeLa [13] = experiment: Inhibition of PMA-induced NF-kappaB activation in human HeLa cells at 4 uM after 7 hrs by IL6/luciferase reporter gene assay relative to untreated control; format: cell-based; design: scale not given: the % may be the effect or the level left; outline: as §1
HeLa [14] = experiment: Inhibition of PMA-induced NF-kappaB activation in human HeLa cells at 2 uM after 7 hrs by IL6/luciferase reporter gene assay relative to untreated control; format: cell-based; design: scale not given: the % may be the effect or the level left; outline: as §1
Jurkat [15] = experiment: Inhibition of TNF-alpha-induced NF-kappaB activation in human Jurkat 5.1 cells preincubated for 30 mins measured after 6 hrs by HIV1-LTR luciferase assay; format: cell-based
Outline: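 5.1 cells preincubated with compound (5, 10, 20 µM) for 30 min, then stimulated with TNF (2 ng/mL) for 6 h. Lysis in Tris phosphate pH 7.8 buffer with Triton X-100. Luciferase read after subtracting lysis-buffer background and normalised to Bradford protein (RLU/µg). Result expressed as fold induction, mean of three experiments.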

Homo sapiens = species: Homo sapiens; experiment: Inhibition of NF-kappaB activation in human HeLa-Tet-On cells assessed as inhibition of doxycyclin-induced HIV1-LTR transactivation at 5 uM after 6 hrs by luciferase reporter gene assay; format: cell-based
Outline: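 HeLa-Tet-On-Luc cells seeded at 5 × 10^5 cells/mL the day before, then stimulated with doxycycline (2 µg/mL) with or without compound for 6 h. Cells washed in PBS and lysed, and luciferase activity measured.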

Row | Structure (SMILES) | Activity (HeLa [1]) | IC50 (HeLa [2]) [µM] | Activity (HeLa [3]) | Activity (HeLa [4]) | Activity (Jurkat [5]) [%] | Activity (Jurkat [6]) [%] | Activity (Jurkat [7]) [%] | Activity (Jurkat [8]) [%] | Activity (Jurkat [9]) [%] | Activity (Jurkat [10]) [%] | Activity (HeLa [11]) | Activity (HeLa [12]) | Activity (HeLa [13]) [%] | Activity (HeLa [14]) [%] | Activity (Jurkat [15]) | Activity (Homo sapiens)
1 | C[C@@]12C[C@H]3OC(=O)[C@@H]1CO[C@@]14O[C@]5([C@H]2C1=O)[C@@](O)(CC[C@H]1[C@H]4C[C@@H](O)[C@@]2(O)CC=CC(=O)[C@]12C)C(=O)O[C@@]35C | Not toxic | – | – | – | – | – | – | – | – | – | – | – | – | – | – | –
2 | C[C@]12C(=O)C=CCC1=CC[C@@H]1[C@@H]2CC[C@]2(O)C(=O)O[C@@]3(C)[C@H]4C[C@]5(C)[C@@H](CO[C@@]16O[C@@]32[C@H]5C6=O)C(=O)O4 [PHYSALIN B] | – | 2 | Active | Active | 1.83 | 2.08 | 2.08 | 6.27 | 49.7 | 50 | Not toxic | Toxic | – | – | – | –
3 | C[C@@]12C[C@H]3OC(=O)[C@@H]1CO[C@]14O[C@]5([C@H]2C1=O)[C@@](O)(CC[C@H]1[C@H]4C[C@H]2O[C@]24CC=CC(=O)[C@]14C)C(=O)O[C@@]35C [PHYSALIN F] | Toxic | 2 | Active | Active | 2.71 | 2.07 | 1.64 | 50.2 | 58.2 | 64.6 | Not toxic | – | 7 | 20 | Dose-dependent effect | inactive
